Only some compounds are listed: those with a hit (about 2.1% of all), similar ones and a draw of the others.
APJ agonist: activates the human apelin receptor APJ. CHO-K1 APJ PathHunter beta-arrestin, luminescence; 0% DMSO wells, 100% apelin. activation, % at 20 µM. hit rate 0.11% among 330,000;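 active means activation more than six SD over the plate average, tested at 20 µM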;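 further: 0% = DMSO alone and 100% = apelin-13 at 10 nM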
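Test system: CHO-K1 APJ beta-arrestin complementation cell line. Amount: cell density 1000 per well. Controls: DMSO negative, 10 nM Apelin-13 positive. Signal: luminescent beta-gal fragment complementation, chemiluminescent substrate. Read-out basis: agonist-driven arrestin binding to APJ. Timing: compound stimulation 90 min at 25 °C, detection 60 min.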
EBI2 block: blocks human EBI2 receptor beta-arrestin signaling; hit rate 0.81% among 360,000; EBI2 beta-arrestin recruitment, luminescence, 7a,25-OHC stimulated; inhibition, % at 5 µM; in the data active means inhibition above about 38%;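 further: enzyme fragment complementation signal reports receptor beta-arrestin coupling in cells; 0% = agonist plus DMSO wells and 100% = wells without agonist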
CXCR6 block: blocks human CXCR6 beta-arrestin recruitment; CHO-K1 PathHunter CXCR6 beta-arrestin, luminescence; AID 602244; O00574; hit rate 0.36% among 360,000; inhibition, % at 20 µM; in the data active means inhibition above about 34%, passing the limit was not always enough;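 further: antagonist mode with CXCL16 agonist at 10 nM final; 0% = 10 nM CXCL16 with DMSO and 100% = unstimulated wells without agonist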
Target sequence (O00574 whole entry, looked up): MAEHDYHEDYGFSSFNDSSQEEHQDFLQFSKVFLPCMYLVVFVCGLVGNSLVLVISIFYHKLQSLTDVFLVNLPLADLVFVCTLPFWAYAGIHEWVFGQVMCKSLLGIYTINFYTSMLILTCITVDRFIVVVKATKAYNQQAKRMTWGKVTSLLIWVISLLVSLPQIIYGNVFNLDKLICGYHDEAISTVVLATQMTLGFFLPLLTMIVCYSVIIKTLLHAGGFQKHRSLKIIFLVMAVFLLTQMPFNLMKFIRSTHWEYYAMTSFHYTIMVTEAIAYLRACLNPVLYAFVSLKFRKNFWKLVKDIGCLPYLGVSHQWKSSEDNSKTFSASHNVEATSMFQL
CCR6 antagonist: antagonists of human CCR6 receptor; P51684; CHO-K1 CCR6 PathHunter beta-arrestin, luminescence, CCL20-stimulated; inhibition, % at 20 µM; hit rate 0.49% among 340,000;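 active means compounds whose inhibition of the agonist-driven luminescence signal at 20 µM reaches about 50%, limit read from the data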;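 further: cells stimulated with CCL20 at 14 nM final; plate controls were DMSO with CCL20 for no effect and DMSO without agonist for full effect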
APJ antagonist: blocks the human apelin receptor APJ | inhibition, % at 20 µM | CHO-K1 APJ beta-arrestin complementation, luminescence | P35414 | hit rate 0.32% among 330,000;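 active means inhibition above about 40% at 20 µM, limit read from the data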;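 further: cells challenged with 10 nM apelin-13 agonist together with compound; plate controls were apelin-13 plus DMSO wells for no effect and DMSO wells lacking apelin-13 for full effect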
m5-HT2A agonist: mouse HTR2A agonism via beta-arrestin recruitment | hit rate 0.66% among 360,000 | activation, % at 7.6 µM | CHO-K1 mHTR2A beta-arrestin complementation, luminescence; percent of 30 µM serotonin response;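 active means activation above a run cutoff, the mean activation of all tested compounds plus 3 SD, cut at about 14% in these data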;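 further: 0% = plate median of compound wells and 100% = 30 µM serotonin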
EBI2 antag conf: confirmation of human EBI2 receptor antagonists; inhibition, % at 5 µM; hit rate 29% among 2,400; EBI2 beta-arrestin luminescence, 7a,25-OHC antagonism; shares compounds with EBI2 block; AID 651997;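 active means inhibition of at least 50%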
EBI2 ag: activates EBI2, counter-screen for EBI2 antagonists; shares compounds with EBI2 block; EBI2-expressing cells, agonist mode, luminescence, 60 min; 0% vehicle, 100% 7α,25-dihydroxycholesterol control; activation, % at 5 µM; 2,400 tested, under 10 active; AID 652000;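 active means activation of at least 50%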
bGal cs: beta-galactosidase inhibition counter-screen; shares compounds with EBI2 block; purified beta-galactosidase, luminescent Galacton Star, 15 min; inhibition, % at 5 µM; hit rate 1% among 2,400;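 active means replicate-average signal at least 3 plate SD below neutral wells, shown as high inhibition, flagging enzyme-inhibiting false positives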;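 further: 0% = DMSO wells with enzyme and 100% = wells lacking enzyme; higher means stronger loss of beta-gal luminescence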
* hit, by the source's call; · = no result shown.

SMILES	APJ agonist	EBI2 block	CXCR6 block	CCR6 antagonist	APJ antagonist	m5-HT2A agonist	EBI2 antag conf	EBI2 ag	bGal cs
Cc1ccc(CNC(=O)C2CCN(C(=O)Nc3ccc(C)cc3)CC2)cc1	-3	62*	2	13	3	-4	29	0	10
CC(C)NC(=O)C(=O)Nc1cc2c3c(c1)C(C)C(=O)N3CCC2 (configuration not stated)	2	-6	0	-8	1	2	·	·	·
COc1cc(C(=O)NCCc2c[nH]c3ccccc23)ccc1OCc1c(C)noc1C	5	61*	-5	8	-13	-3	49	0	-19
C[C@H](CO)N1C[C@H](C)[C@@H](CN(C)S(=O)(=O)c2ccc(C#N)cc2)OCc2cn(nn2)CCCC1=O	·	0	0	·	·	12	·	·	·
COc1cccc(OCC(O)CN2CCN(C(c3ccccc3)c3ccccc3)CC2)c1 (configuration not stated)	1	38*	0	0	-15	-5	16	-1	-11
O=C1C=C(c2ccc(OC(F)(F)F)cc2)C[C@@H](c2ccc(F)cc2)C1	-3	52*	3	12	7	-3	38	0	-8
Oc1ccc(Br)cc1Cn1nnc2ccccc21	-4	-7	-4	0	-1	10	·	·	·
O=C(Nc1cccc([N+](=O)[O-])c1)c1cc2ccccc2cc1O	7	-3	3	26	-16	-5	·	·	·
Cc1cccc(N2CCN(C(=O)c3ccc4[nH]c(C)c(C)c4c3)CC2)c1C	-1	69*	-3	-20	-2	3	51*	0	-6
O=C(/C=C/c1ccc(F)cc1)NCCC1=CCCCC1	-3	55*	-4	-6	12	-2	45	2	2
N#Cc1c(-c2ccccc2)c(-c2ccccc2)nn(CC(=O)NNC(=O)Nc2ccc(Cl)c(Cl)c2)c1=O	-4	79*	12	22	18	-2	22	1	7
Cc1ccc(S(=O)(=O)Nc2ccccc2)cc1[N+](=O)[O-]	·	8	-1	15	·	-4	·	·	·
CCc1nc2c(OCCOC)cccn2c1N(C)C(=O)Nc1ccccc1OC	·	8	6	·	·	4	·	·	·
COc1ccc(Cl)cc1NC(=O)CN(C)C(=O)c1cc2c(s1)CCC(C)C2 (configuration not stated)	-4	6	1	7	0	5	·	·	·
O=C1CCN(Cc2ccccc2)C=C1c1ccc2ccccc2c1	-2	90*	0	15	-5	-9	65*	0	-13
COc1ccc(/C=C(\C#N)C(=O)Nc2cc(S(=O)(=O)N3CCOCC3)ccc2N2CCCC2)cc1	-1	80*	-7	-7	11	0	84*	-1	-19
CN(C)C(=O)c1cccc(-c2cnc3c(NC=O)cc(-c4ccccc4Cl)cn23)c1	·	62*	-1	·	·	-3	29	0	5
O=C(c1ccc2ncsc2c1)N1CCN(c2cccc(C(F)(F)F)c2)CC1	8	54*	-1	-2	14	-1	13	0	-10
CSCc1ccc(C(=O)NCc2ccc(C)cc2)cc1	-3	64*	6	11	-3	-4	36	0	-12
Cc1cccc(N2CCN(C(=O)c3ccccc3SCC(=O)N3CCCC3)CC2)c1C	2	-3	7	20	9	4	·	·	·
Cc1ccc(Cl)cc1N1CCN(C(=O)COc2ccc3c(c2)CCC3)CC1	-2	78*	-1	10	10	-5	42	-1	-13
CC1CCN(S(=O)(=O)c2cc3c4c(c2)C(C)C(=O)N4CCC3)CC1 (configuration not stated)	-2	2	-6	-9	7	-6	·	·	·
COCCCn1c(=O)c2ccccc2n(Cc2cc(C(=O)OC)ccc2OC)c1=O	-2	-2	-2	20	-5	-5	·	·	·
CCc1cccc(NC(=O)CCCn2nc(C)c3c(C)n(-c4ccccc4)nc3c2=O)c1	3	1	5	11	-7	2	·	·	·
COc1ccc(-n2nnnc2C(c2ccccc2OC(F)(F)F)N2CCN(C/C=C/c3ccccc3)CC2)cc1 (configuration not stated)	·	90*	11	·	·	-10	55*	2	12
SMILES	APJ agonist	EBI2 block	CXCR6 block	CCR6 antagonist	APJ antagonist	m5-HT2A agonist	EBI2 antag conf	EBI2 ag	bGal cs
CCOc1ccc(NC(=O)CCN2CCN(S(=O)(=O)c3ccc(F)cc3)CC2)cc1	2	-13	-4	3	-9	-1	·	·	·
O=C(Nc1cnn(Cc2ccc(F)cc2)c1)C(c1ccccc1)c1ccccc1	-1	73*	8	9	6	-3	38	2	-1
CCn1c(-c2ccccc2Cl)nn(CC(=O)NCCc2ccccc2)c1=S	-1	57*	-3	10	8	-1	31	-1	-6
CCOC(=O)C1(CCOc2ccccc2)CCN(Cc2cccc(-n3cccn3)c2)CC1	-2	2	9	4	17	-5	·	·	·
O=C(CN1CCN(S(=O)(=O)c2ccc(Br)cc2)CC1)N/N=C/c1ccc(Br)s1	0	65*	-4	9	-3	12	44	-1	-10
O=c1[nH]nc(CNc2ccc(OC(F)(F)F)cc2)c2ccccc12	-1	52*	0	21	23	0	29	-1	-7
O=C(COc1ccc(Br)cc1)N1CCN(c2ncccn2)CC1	-4	94*	-8	-4	-6	8	79*	0	1
O=C1NC(=Nc2ccccc2Cl)S/C1=C\c1cc([N+](=O)[O-])ccc1O	-5	5	25	35	31	0	·	·	·
CCC(C(=O)Nc1ccsc1C(=O)OC)c1ccccc1 (configuration not stated)	-3	17	-1	17	20	1	·	·	·
O=C(NC1CCCCCC1)c1ccc(=O)n(Cc2ccccc2)n1	0	46*	13	19	11	-2	35	0	7
COc1ccccc1N1CCN(C(=O)CC(NC(=O)c2ccccc2Cl)c2ccccc2)CC1 (configuration not stated)	-1	21	-1	-2	-7	-8	·	·	·
CCN(C(=O)c1cc2cc3ccc(C)cc3nc2o1)c1ccc(OC)cc1	-4	42*	27	28	3	-9	51*	1	4
O=C(CN1CCN(Cc2ccccc2)CC1)Nc1ccc(Br)cc1	-1	12	2	3	-4	-9	·	·	·
